Reference: ChEMBL document CHEMBL1121546, “Studies on antimicrobial agents. 1. Synthesis and relation between the antimicrobial activities and certain physicochemical properties of some N'-(pyridinoacetyl) fatty acid hydrazides” (1980)

These compounds were tested on Aspergillus niger (assay: Minimum inhibitory concentration was evaluated in vitro againist P. As. niger 16404).
Format: functional
In short: (§1)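 Compounds in water, 50% Me₂SO–water or 100% Me₂SO. Disk-plate prescreen, with those active at 1000 μg/mL then titrated by autodilution. Fungi were grown in proteose peptone no. 3 maltose at 23 °C for 3-5 days. MIC was read as the lowest drug level showing no turbidity.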
For `CCCCCCCCCCCCCCCCCC(=O)NNC(=O)C[n+]1ccccc1`, the MIC was greater than 34 µM. `CCCCCCCCCC(=O)NNC(=O)C[n+]1ccccc1` gave an MIC of 1500 µM. Work on `CCCCCCCCCCCC(=O)NNC(=O)C[n+]1ccccc1` yielded an MIC of 170 µM. Compound `CCCCCCCC(=O)NNC(=O)C[n+]1ccccc1` has an MIC greater than 1600 µM. In the case of `CCCCCCCCCCCCCC(=O)NNC(=O)C[n+]1ccccc1`, the MIC is reported as 39 µM. `CCCCCCCC/C=C\CCCCCCCC(=O)NNC(=O)C[n+]1ccccc1` showed an MIC greater than 34 µM. For `CCCCCCCCCCCCCCCC(=O)NNC(=O)C[n+]1ccccc1`, the MIC was 37 µM.

Each compound was assayed on Candida albicans (assay: Minimum inhibitory concentration was evaluated in vitro againist P. Candida albicans 10231).
Format: functional
In short: as §1
With `CCCCCCCCCCCCCCCCCC(=O)NNC(=O)C[n+]1ccccc1` the MIC was greater than 17 µM. `CCCCCCCCCC(=O)NNC(=O)C[n+]1ccccc1` was tested, and the MIC was 730 µM. In the case of `CCCCCCCCCCCC(=O)NNC(=O)C[n+]1ccccc1`, the MIC is reported as 170 µM. `CCCCCCCC(=O)NNC(=O)C[n+]1ccccc1` showed an MIC greater than 1600 µM. Compound `CCCCCCCCCCCCCC(=O)NNC(=O)C[n+]1ccccc1` has an MIC of 19.6 µM. With `CCCCCCCC/C=C\CCCCCCCC(=O)NNC(=O)C[n+]1ccccc1` the MIC was greater than 17 µM. Work on `CCCCCCCCCCCCCCCC(=O)NNC(=O)C[n+]1ccccc1` yielded an MIC of 18 µM.

These compounds were tested on Escherichia coli (assay: Minimum inhibitory concentration was evaluated in vitro againist Escherichia coli Vogel).
Format: functional
In short: (§2)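 Compounds dissolved in water, 50% Me₂SO–water or 100% Me₂SO. They were first screened by disk-plate, and those active at 1000 μg/mL went on to the autotitration method using an automatic diluting device. Bacteria were inoculated into tryptose phosphate broth and incubated at 37 °C for 18-20 h. MIC is the lowest drug level giving complete absence of growth (turbidity).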
`CCCCCCCCCCCCCCCCCC(=O)NNC(=O)C[n+]1ccccc1` showed an MIC greater than 69 µM. With `CCCCCCCCCC(=O)NNC(=O)C[n+]1ccccc1` the MIC was greater than 1500 µM. `CCCCCCCCCCCC(=O)NNC(=O)C[n+]1ccccc1` was tested, and the MIC was 340 µM. In the case of `CCCCCCCC(=O)NNC(=O)C[n+]1ccccc1`, the MIC is reported as greater than 1600 µM. Compound `CCCCCCCCCCCCCC(=O)NNC(=O)C[n+]1ccccc1` has an MIC greater than 39 µM. Compound `CCCCCCCC/C=C\CCCCCCCC(=O)NNC(=O)C[n+]1ccccc1` has an MIC greater than 69 µM. With `CCCCCCCCCCCCCCCC(=O)NNC(=O)C[n+]1ccccc1` the MIC was greater than 37 µM.

Each compound was assayed on Klebsiella pneumoniae (assay: Minimum inhibitory concentration was evaluated in vitro againist Klebsiella pneumoniae 39645).
Format: functional
In short: as §2
For `CCCCCCCCCCCCCCCCCC(=O)NNC(=O)C[n+]1ccccc1`, the MIC was greater than 69 µM. `CCCCCCCCCC(=O)NNC(=O)C[n+]1ccccc1` showed an MIC greater than 1500 µM. `CCCCCCCCCCCC(=O)NNC(=O)C[n+]1ccccc1` was tested, and the MIC was 680 µM. For `CCCCCCCC(=O)NNC(=O)C[n+]1ccccc1`, the MIC was greater than 1600 µM. Compound `CCCCCCCCCCCCCC(=O)NNC(=O)C[n+]1ccccc1` has an MIC greater than 79 µM. Compound `CCCCCCCC/C=C\CCCCCCCC(=O)NNC(=O)C[n+]1ccccc1` has an MIC greater than 69 µM. In the case of `CCCCCCCCCCCCCCCC(=O)NNC(=O)C[n+]1ccccc1`, the MIC is reported as greater than 74 µM.

The compounds below were run on Pseudomonas aeruginosa (assay: Minimum inhibitory concentration was evaluated in vitro againist P. Ps. aeruginosa MGH-2).
Format: functional
In short: as §2
`CCCCCCCCCCCCCCCCCC(=O)NNC(=O)C[n+]1ccccc1` showed an MIC greater than 34 µM. Work on `CCCCCCCCCC(=O)NNC(=O)C[n+]1ccccc1` yielded an MIC greater than 1500 µM. In the case of `CCCCCCCCCCCC(=O)NNC(=O)C[n+]1ccccc1`, the MIC is reported as 340 µM. `CCCCCCCC(=O)NNC(=O)C[n+]1ccccc1` showed an MIC greater than 1600 µM. `CCCCCCCCCCCCCC(=O)NNC(=O)C[n+]1ccccc1` was tested, and the MIC was greater than 39 µM. `CCCCCCCC/C=C\CCCCCCCC(=O)NNC(=O)C[n+]1ccccc1` was tested, and the MIC was greater than 34 µM. `CCCCCCCCCCCCCCCC(=O)NNC(=O)C[n+]1ccccc1` was tested, and the MIC was greater than 37 µM.

What follows are compounds tested on Proteus mirabilis (assay: Minimum inhibitory concentration was evaluated in vitro againist Proteus mirabilis MGH-1).
Format: functional
In short: as §2
Compound `CCCCCCCCCCCCCCCCCC(=O)NNC(=O)C[n+]1ccccc1` has an MIC greater than 69 µM. `CCCCCCCCCC(=O)NNC(=O)C[n+]1ccccc1` showed an MIC greater than 1500 µM. For `CCCCCCCCCCCC(=O)NNC(=O)C[n+]1ccccc1`, the MIC was 1400 µM. `CCCCCCCC(=O)NNC(=O)C[n+]1ccccc1` showed an MIC greater than 1600 µM. With `CCCCCCCCCCCCCC(=O)NNC(=O)C[n+]1ccccc1` the MIC was greater than 79 µM. Work on `CCCCCCCC/C=C\CCCCCCCC(=O)NNC(=O)C[n+]1ccccc1` yielded an MIC greater than 69 µM. With `CCCCCCCCCCCCCCCC(=O)NNC(=O)C[n+]1ccccc1` the MIC was greater than 74 µM.

What follows are compounds tested on Proteus vulgaris (assay: Minimum inhibitory concentration was evaluated in vitro againist Proteus vulgaris 9920).
Format: functional
In short: as §2
`CCCCCCCCCCCCCCCCCC(=O)NNC(=O)C[n+]1ccccc1` showed an MIC greater than 69 µM. Work on `CCCCCCCCCC(=O)NNC(=O)C[n+]1ccccc1` yielded an MIC greater than 1500 µM. `CCCCCCCCCCCC(=O)NNC(=O)C[n+]1ccccc1` gave an MIC of 680 µM. Compound `CCCCCCCC(=O)NNC(=O)C[n+]1ccccc1` has an MIC greater than 1600 µM. For `CCCCCCCCCCCCCC(=O)NNC(=O)C[n+]1ccccc1`, the MIC was greater than 79 µM. `CCCCCCCC/C=C\CCCCCCCC(=O)NNC(=O)C[n+]1ccccc1` showed an MIC greater than 69 µM. `CCCCCCCCCCCCCCCC(=O)NNC(=O)C[n+]1ccccc1` gave an MIC greater than 74 µM.

The compounds below were run on Staphylococcus aureus (assay: Minimum inhibitory concentration was evaluated in vitro againist Staphylococcus aureus Smith.).
Format: functional
In short: as §2
In the case of `CCCCCCCCCCCCCCCCCC(=O)NNC(=O)C[n+]1ccccc1`, the MIC is reported as greater than 34 µM. With `CCCCCCCCCC(=O)NNC(=O)C[n+]1ccccc1` the MIC was 366 µM. `CCCCCCCCCCCC(=O)NNC(=O)C[n+]1ccccc1` gave an MIC of 85 µM. In the case of `CCCCCCCC(=O)NNC(=O)C[n+]1ccccc1`, the MIC is reported as greater than 1600 µM. Compound `CCCCCCCCCCCCCC(=O)NNC(=O)C[n+]1ccccc1` has an MIC of 19.6 µM. With `CCCCCCCC/C=C\CCCCCCCC(=O)NNC(=O)C[n+]1ccccc1` the MIC was greater than 17 µM. In the case of `CCCCCCCCCCCCCCCC(=O)NNC(=O)C[n+]1ccccc1`, the MIC is reported as 4.6 µM.

What follows are compounds tested on Streptococcus pyogenes (assay: Minimum inhibitory concentration was evaluated in vitro againist P. Streptococcus pyogenes C-203).
Format: functional
In short: as §2
Compound `CCCCCCCCCCCCCCCCCC(=O)NNC(=O)C[n+]1ccccc1` has an MIC of 1.1 µM. Work on `CCCCCCCCCC(=O)NNC(=O)C[n+]1ccccc1` yielded an MIC of 370 µM. `CCCCCCCCCCCC(=O)NNC(=O)C[n+]1ccccc1` showed an MIC of 42 µM. Compound `CCCCCCCC(=O)NNC(=O)C[n+]1ccccc1` has an MIC of 1600 µM. `CCCCCCCCCCCCCC(=O)NNC(=O)C[n+]1ccccc1` gave an MIC of 9.8 µM. For `CCCCCCCC/C=C\CCCCCCCC(=O)NNC(=O)C[n+]1ccccc1`, the MIC was 1.1 µM. `CCCCCCCCCCCCCCCC(=O)NNC(=O)C[n+]1ccccc1` gave an MIC of 9.1 µM.

These compounds were tested on Trichophyton benhamiae (assay: Minimum inhibitory concentration was evaluated in vitro againist P. Trichophyton mentagrophytes 9129).
Format: functional, Arthroderma benhamiae
In short: as §1
In the case of `CCCCCCCCCCCCCCCCCC(=O)NNC(=O)C[n+]1ccccc1`, the MIC is reported as greater than 17 µM. Work on `CCCCCCCCCC(=O)NNC(=O)C[n+]1ccccc1` yielded an MIC of 1500 µM. Compound `CCCCCCCCCCCC(=O)NNC(=O)C[n+]1ccccc1` has an MIC of 170 µM. `CCCCCCCC(=O)NNC(=O)C[n+]1ccccc1` showed an MIC greater than 1600 µM. In the case of `CCCCCCCCCCCCCC(=O)NNC(=O)C[n+]1ccccc1`, the MIC is reported as 39 µM. `CCCCCCCC/C=C\CCCCCCCC(=O)NNC(=O)C[n+]1ccccc1` gave an MIC greater than 17 µM. Work on `CCCCCCCCCCCCCCCC(=O)NNC(=O)C[n+]1ccccc1` yielded an MIC of 37 µM.
